Experimental findings from ChEMBL document CHEMBL1155425, “Synthesis and antitumor activity of 1-mesityl-3-(2-naphthoylmethano)-1H-imidazolium bromide” (Bioorg Med Chem Lett, 2010) are described below.

In one data set the test system is Mus musculus. The data set can be described thus: Acute toxicity in human A549 cells xenografted mouse at 10 to 80 mg/kg. It is filed as organism-based. The arrangement: dose 10-80 mg/kg. The settings on record: in vivo. A general note: A xenograft is tissue or cells of one species grown in another, often human tumour cells in immunodeficient mice.
A short description of data set [1]: Selectivity ratio of IC50 for human A549 cells to IC50 for human Raji cells. It counts as functional.
Data set [2] can be described thus: Selectivity ratio of IC50 for human A549 cells to IC50 for human Hep2 cells. It is filed as functional.
Data set [3] concerns A549. The data set can be described thus: Antitumor activity against human A549 cells xenografted in nude mouse assessed as increase in tumor volume at 4 mg/kg, ip administered every 2 days for 19 days measured on day 19 postimplantation relative to tumor volume on day of implantation. It counts as functional. The settings on record: route intraperitoneal. The method, boiled down:
(§1)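 Nude mice implanted s.c. in right flank with A549 cells (2 × 10⁷ cells/mL) on day 0. Treatment began at mean tumor ~100 mm³ (day 1). Compound in 0.5% CMC-Na given ip every 2 days for 19 days, 0.2 mL per 20 g body weight; cisplatin 1 mg/kg as reference. Caliper volume (W² × L)/2, expressed as RTV = TVn/TV₁.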

For data set [4], the system named is K562. The data set can be described thus: Cytotoxicity in human K562 cells after 48 hrs by MTT assay. It is filed as functional, cell-based. As to conditions: K562, 48 h. Summed up:
(§2)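 Cells grown at 37 °C, 5% CO₂, in RPMI 1640 with 10% fetal serum. Exposed 48 h to compound at 0.1–100 µg/mL. Viability by MTT, absorbance at 570 nm. IC50 is the concentration giving 50% reduction in absorbance versus untreated cells; triplicate tests.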
Background: Tetrazolium dyes change colour on reduction, which living cells bring about.

The subject of the next data set is SMMC-7721. The data set can be described thus: Cytotoxicity in human SMMC7721 cells after 48 hrs by MTT assay. It counts as functional, cell-based. The settings on record: SMMC-7721, 48 h. Summed up:
as §2

The subject of a further data set is EJ. The data set can be described thus: Cytotoxicity in human EJ cells after 48 hrs by MTT assay. It is filed as functional, cell-based. The method, boiled down:
as §2

The subject of another data set is HEp-2. The data set can be described thus: Cytotoxicity in human Hep2 cells after 48 hrs by MTT assay. It counts as functional, cell-based. The settings on record: HEp-2, 48 h. Summed up: as §2
Data set [5] deals with A549. Briefly: Cytotoxicity in human A549 cells after 48 hrs by MTT assay. It is filed as functional, cell-based. The settings on record: A549, 48 h. The method, boiled down:
as §2

Another data set concerns HepG2. Briefly: Cytotoxicity in human HepG2 cells after 48 hrs by MTT assay. As to conditions: HepG2, 48 h. It counts as functional, cell-based. Summed up:
as §2

The next data set concerns Raji. The data set can be described thus: Cytotoxicity in human Raji cells after 48 hrs by MTT assay. It counts as functional, cell-based. Summed up: as §2
Data set [6] has as its system K562. The data set can be described thus: Induction of apoptosis in human K562 cells at 2 ug/ml after 24 hrs by Annexin-V-FITC/PI double labelled cytometry. It is filed as functional. Summed up: (§3)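 K562 cells (1 × 10⁶/mL) treated 24 h, then resuspended in binding buffer. Stained with Annexin V-FITC and PI for 15 min at room temperature in the dark, diluted in binding buffer, analyzed by flow cytometry. Apoptosis rate given as mean ± S.D. of at least three independent experiments.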

The test system of data set [7] is K562. Briefly: Induction of apoptosis in human K562 cells at 10 ug/ml after 24 hrs by Annexin-V-FITC/PI double labelled cytometry. It is filed as functional. The method, boiled down: as §3
For data set [8], the system named is K562. Briefly: Cell cycle arrest in human K562 cells assessed as accumulation at G1 phase at 2 ug/ml after 24 hrs by flow cytometry. It is filed as functional. The method, boiled down: (§4)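 K562 cells, synchronized, treated 24 h. Trypsinized, washed in PBS, fixed overnight in ice-cold 70% EtOH. Treated with RNase A 100 µg/mL at 37 °C for 30 min, then stained with propidium iodide (final 50 µg/mL). 20,000 cells analyzed by flow cytometry for DNA content; phase percentages representative of three independent experiments.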
On the technique in general: Flow cytometry measures light scatter and fluorescence of single cells or particles in a stream.

Data set [9] concerns K562. Briefly: Cell cycle arrest in human K562 cells assessed as accumulation at S phase at 2 ug/ml after 24 hrs by flow cytometry. It is filed as functional. Summed up: as §4
For data set [10], the system named is K562. The data set can be described thus: Cell cycle arrest in human K562 cells assessed as accumulation at G2/M phase at 2 ug/ml after 24 hrs by flow cytometry. It is filed as functional. Summed up:
as §4

Data set [11] has as its system K562. The data set can be described thus: Cell cycle arrest in human K562 cells assessed as accumulation at G1 phase at 10 ug/ml after 24 hrs by flow cytometry. It is filed as functional. Summed up: as §4
The test system of data set [12] is K562. The data set can be described thus: Cell cycle arrest in human K562 cells assessed as accumulation at S phase at 10 ug/ml after 24 hrs by flow cytometry. It counts as functional. The method, boiled down: as §4
Data set [13] concerns K562. Briefly: Cell cycle arrest in human K562 cells assessed as accumulation at G2/M phase at 10 ug/ml after 24 hrs by flow cytometry. It is filed as functional. The method, boiled down: as §4
For data set [14], the system named is A549. The data set can be described thus: Antitumor activity against human A549 cells xenografted in nude mouse assessed as increase in tumor volume at 8 mg/kg, ip administered every 2 days for 19 days measured on day 19 postimplantation relative to tumor volume on day of implantation. It counts as functional. The settings on record: route intraperitoneal. The method, boiled down:
as §1

Broadly, the IC50 is the concentration that inhibits the measured activity by half. Low readings indicate inhibition by little substance, high ones a need for much substance. Regarding `Cc1cc(C)c(-n2cc[n+](CC(=O)c3ccc4ccccc4c3)c2)c(C)c1.[Br-]`, the Activity entry in the data set with Mus musculus is “Non-toxic”; with K562 [6], 8.1%; in the data set on K562 [7], 15.5%; in the data set on K562 [8], 40%; with K562 [9] it was 45%; in the data set with K562 [10] it was 16%. Further, the Activity is 56% in the data set on K562 [11], 26% with K562 [12] and 19% in the data set on K562 [13]. Also, the “Ratio IC50” value in [1] and in data set [2] was 8 throughout. Also, the entries for the “fold change (FC)” value in the data set on A549 [3] and in the data set on A549 [14] were 5.3 and 3.1, respectively. Also, the IC50 in the data set with K562 [4] is 1.7 µg/mL; with SMMC-7721, 1.8 µg/mL; in the data set on EJ, 1.2 µg/mL; in the data set with HEp-2 it was 0.3 µg/mL; in the data set with A549 [5], 5 µg/mL; with HepG2, 2.2 µg/mL. Besides, the IC50 with Raji turned out to be 0.7 µg/mL.
